From ChEMBL document CHEMBL1649117, “GRL-02031, a novel nonpeptidic protease inhibitor (PI) containing a stereochemically defined fused cyclopentanyltetrahydrofuran potent against multi-PI-resistant human immunodeficiency virus type 1 in vitro” (Antimicrob Agents Chemother, 2009)

What was measured:
Format in all cases: functional, organism-based
[1] = test system: Human immunodeficiency virus 1; test: Antiviral activity against HIV1 NL4-3 harboring L10I/G48V/I54V/L90M amino acid substitution in protease encoding region infected in human MT4 cells assessed as inhibition of p24 Gag protein production selected at 5 uM of saquinavir by ELISA; details: Human immunodeficiency virus 1, NL4-3, MT4
Summary of the method: (§1)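 HIV-1NL4-3 (500 TCID50s) was passaged in MT-4 cells, starting at 0.01–0.03 µM PI and raising the drug generally two- to threefold as virus propagated. Cell-free passage used day-7 supernatants. Variants were then tested in MT-4 cells (10^5/ml) with 100 TCID50s, with or without drug, at 37°C. Day-7 p24 Gag was read by chemiluminescent immunoassay; EC50 vs drug-free control; triplicate.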

[2] = test system: Human immunodeficiency virus 1; test: Antiviral activity against HIV1 NL4-3 harboring L23I/K43I/M46I/I50L/G51A/A71V amino acid substitution in protease encoding region infected in human MT4 cells assessed as inhibition of p24 Gag protein production selected at 1 uM of atazanavir by ELISA; details: Human immunodeficiency virus 1, NL4-3, MT4; summary of the method: as §1
[3] = test system: Human immunodeficiency virus 1; test: Antiviral activity against HIV1 JSL harboring L10I/L24I/L33F/E35D/M36I/N37S/M46L/I54V/R57K/I62V/L63P/A71V/G73S/82A in protease encoding region infected in human PHA-PBC assessed as inhibition of p24 Gag protein production by ELISA; details: Human immunodeficiency virus 1, JSL
Summary of the method: (§2)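 Phytohemagglutinin-stimulated PBMs (10^6/ml) infected with 50 TCID50s of each primary isolate, cultured with or without drug in 10-fold serial dilutions. On day 7, supernatant p24 Gag was measured by automated chemiluminescent enzyme immunoassay. […] Triplicate.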

[4] = test system: Human immunodeficiency virus 1; test: Antiviral activity against HIV1 MOKW infected in human PHA-PBC assessed as inhibition of p24 Gag protein production by ELISA; details: Human immunodeficiency virus 1, MOKW; summary of the method: as §2
[5] = test system: Human immunodeficiency virus 1; test: Antiviral activity against HIV1 B harboring L10I/I15V/E35D/N37E/K45R/I54V/L63P/A71V/V82T/L90M/I93L/C95F in protease encoding region infected in human PHA-PBC assessed as inhibition of p24 Gag protein production by ELISA; details: Human immunodeficiency virus 1, B; summary of the method: as §2
[6] = test system: Human immunodeficiency virus 1; test: Antiviral activity against HIV1 C harboring L10I/I15V/K20R/L24I/M36I/M46L/I54V/I62V/L63P/K70Q/V82A/L89M in protease encoding region infected in human PHA-PBC assessed as inhibition of p24 Gag protein production by ELISA; details: Human immunodeficiency virus 1, C; summary of the method: as §2
[7] = test system: Human immunodeficiency virus 1; test: Antiviral activity against HIV1 TM harboring L10I/K14R/R41K/M46L/I54V/L63P/A71V/V82A/L90M/I93L in protease encoding region infected in human PHA-PBC assessed as inhibition of p24 Gag protein production by ELISA; details: Human immunodeficiency virus 1, TM; summary of the method: as §2
[8] = test system: Human immunodeficiency virus 1; test: Antiviral activity against HIV1 G harboring L10I/V11I/T12E/I15V/L19I/R41K/M46L/L63P/A71T/V82A/L90M in protease encoding region infected in human PHA-PBC assessed as inhibition of p24 Gag protein production by ELISA; details: Human immunodeficiency virus 1, G; summary of the method: as §2
[9] = test system: Human immunodeficiency virus 1; test: Antiviral activity against HIV1 NL4-3 harboring L10F/L24I/M46I/L63P/A71V/G73S/V82T amino acid substitution in protease encoding region infected in human MT4 cells assessed as inhibition of p24 Gag protein production selected at 5 uM of indinavir by ELISA; details: Human immunodeficiency virus 1, NL4-3, MT4; summary of the method: as §1
[10] = test system: Human immunodeficiency virus 1; test: Antiviral activity against HIV1 NL4-3 harboring L10F/D30N/K45I/A71V/T74S amino acid substitution in protease encoding region infected in human MT4 cells assessed as inhibition of p24 Gag protein production selected at 5 uM of nelfinavir by ELISA; details: Human immunodeficiency virus 1, NL4-3, MT4; summary of the method: as §1
[11] = test system: Human immunodeficiency virus 1; test: Antiviral activity against HIV1 MM harboring L10I/K43T/M46L/I54V/L63P/A71V/V82A/L90M/Q92K in protease encoding region infected in human PHA-PBC assessed as inhibition of p24 Gag protein production by ELISA; details: Human immunodeficiency virus 1, MM; summary of the method: as §2
[12] = test system: Human immunodeficiency virus 1; test: Antiviral activity against HIV1 NL4-3 harboring M46I/V82F/I84V amino acid substitution in protease encoding region infected in human MT4 cells assessed as inhibition of p24 Gag protein production selected at 5 uM of ritonavir by ELISA; details: Human immunodeficiency virus 1, NL4-3, MT4; summary of the method: as §1

Which EC50 [1] does the source give for `Cc1cccc(C)c1OCC(=O)N[C@@H](Cc1ccccc1)[C@@H](O)C[C@H](Cc1ccccc1)NC(=O)[C@H](C(C)C)N1CCCNC1=O` [LOPINAVIR] here?
Its EC50 is 700 nM.

What about the EC50 [2] of the same molecule?
The EC50 was 25 nM.

What about the EC50 [3] of the same molecule?
Its EC50 is 740 nM.

What about the EC50 [4] of the same molecule?
The EC50 was 29 nM.

And the EC50 [5]?
Its EC50 is 250 nM.

What about the EC50 [6] of the same molecule?
Its EC50 is 460 nM.

And the EC50 [7]?
The EC50 was 230 nM.

What about the EC50 [8] of the same molecule?
The EC50 was 130 nM.

And the EC50 [9]?
Its EC50 is > 1000 nM.

What about the EC50 [10] of the same molecule?
Its EC50 is 290 nM.

And the EC50 [11]?
The EC50 was 620 nM.

And the EC50 [12]?
Its EC50 is 110 nM.
